For data set [1], the target named is T-cell surface glycoprotein CD4 (Homo sapiens, UniProt P01730). The experiment in a line: Binding affinity to signal peptide of human CD4-YFP expressed in CHO-K1 cells assessed down-modulation of CD4 surface expression incubated for 24 hrs by flow cytometry. The data set is classed as cell-based. In outline:
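CHO cells stably expressing human CD4 C-terminally fused to YFP were exposed 24 h at 37 °C to 1:5 serial dilutions, washed, fixed in 1% formaldehyde and analysed by flow cytometry (488 nm laser). YFP MFI, minus non-transfected background, was expressed as % of untreated controls. IC50 is the concentration giving 50% down-modulation. Mean ± SD, n = 3.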
For orientation: In flow cytometry, cells or beads pass a laser one at a time.

For data set [2], the system named is Human immunodeficiency virus 1. Briefly: Antiviral activity against HIV-1 NL4-3 infected in human MT-4 cells assessed as inhibition of viral replication by measuring inhibition of cell viability preincubated with cells for 15 mins followed by viral infection and measured after 4 days by MTS/PES assay. As to conditions: Human immunodeficiency virus 1, NL4-3, MT4. The data set is classed as functional, organism-based. Put shortly:
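HIV-1 NL4.3 (30 pg/well) was then added at 37 °C. After 4 days, viability was read by MTS/PES (absorbance 490 and 700 nm) and the IC50 for viral replication was calculated. Mean ± SD, n = 2 or 3.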

The next data set has as its system MT4. Briefly: Cytotoxicity against human MT-4 cells assessed as inhibition of cell viability incubated for 48 hrs by MTS/PES assay. As to conditions: mt4, 48 h. The data set is classed as cell-based. Put shortly:
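Cytotoxicity: 10^4 MT-4 cells/well in DMEM with 10% FBS and 10 mM HEPES were exposed to compounds 48 h at 37 °C. CC50 was derived from the drop in viability measured by MTS/PES.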

Data set [3] in a line: Kinetic solubility of the compound in aqueous PBS buffer at H 7.4/2.5% DMSO incubated for 1 hr by nephelometry. The class given is physicochemical. As to conditions: aqueous PBS buffer with 2.5% DMSO, pH 7.4, read-out: Kinetic_solubility. Put shortly: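 Compound from a 20 mM DMSO stock was diluted into PBS pH 7.4 at a constant 2.5% DMSO, then two-fold serially diluted in quadruplicate, with extra intermediate concentrations. Plates were shaken 2 min, held 1 h at 37 °C and shaken 3 min before nephelometry. Blank-subtracted scattering onset defined kinetic solubility.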

Data set [4] is described as follows: Thermodynamic solubility of the compound in aqueous PBS buffer at pH 7.4 incubated for 72 hrs by shake flask method based UV-Vis absorption spectroscopy. The class given is physicochemical. As to conditions: read-out: Therm_solubility. Put shortly: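 Shake-flask method: 3–5 mg compound in 5 mL PBS pH 7.4 was agitated 72 h, with excess solid checked at 24 and 48 h. The solution was then filtered and the filtrate quantified by UV-Vis standard addition with Beer–Lambert. ε came from five-concentration methanol calibrations at λmax, fitted by linear least squares.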

For data set [5], the system named is CD4 (surface expression down-modulation). Briefly: Therapeutic index, ratio of CC50 for human MT-4 cells to IC50 for human CD4-YFP expressed in CHO-K1 cells assessed down-modulation of CD4 surface expression incubated for 24 hrs by flow cytometry. The class given is toxicity, cell-based. As to conditions: read-out: Ratio CC50/IC50.

A word on the IC50: it is the concentration that inhibits the measured activity by half. For orientation: CC50 means the concentration that lowers cell viability or growth by half. Regarding `C=C1CN(S(=O)(=O)c2ccc(C)cc2)CCc2cc(OCC)cc(n2)CCN(S(=O)(=O)c2ccc(C)cc2)C1.Cl`, the figures for the IC50 in data set [1] and in data set [2] were 1.5 µM and 10.4 µM, respectively. Also, in the data set on MT4, the CC50 was more than 100 µM. Moreover, the solubility kinetic at 1 h in data set [3] is 54 µM.
Take `C=C1CN(S(=O)(=O)c2ccc(N(C)C)cc2)CCc2cc(CC)cc(n2)CCN(S(=O)(=O)c2ccc(N(C)C)cc2)C1`: the IC50 in data set [1] turned out to be 0.22 µM; in data set [2] it was 1.1 µM. Besides, in the data set on MT4, the CC50 is more than 100 µM.
Consider `C=C1CN(S(=O)(=O)c2ccc(C)cc2)CCc2cc(CCC)cc(n2)CCN(S(=O)(=O)c2ccc(C)cc2)C1.Cl`, for which the IC50 in data set [1] was determined as 0.83 µM; in data set [2] it was 2.81 µM. Further, in the data set with MT4, the CC50 is more than 100 µM. Besides, in data set [4], the solubility thermodynamic at 72 h was 18 µM.
As for `C=C1CN(S(=O)(=O)c2ccc(C)cc2)CCc2cc(OCc3ccccc3)cc(n2)CCN(S(=O)(=O)c2ccc(C)cc2)C1`, the IC50 in data set [1] turned out to be 0.42 µM; in data set [2], 2.18 µM. Moreover, in the data set with MT4, the CC50 is more than 100 µM.
Turning to `C=C1CN(S(=O)(=O)c2ccc(C)cc2)CCc2cc(CCCC)cc(n2)CCN(S(=O)(=O)c2ccc(C)cc2)C1`, the IC50 came out at 0.54 µM in data set [1] and 2.41 µM in data set [2]. Besides, the CC50 in the data set on MT4 came to 65.8 µM. Also, the selectivity ratio at 24 h in data set [5] is more than 100.
Consider `C=C1CN(S(=O)(=O)c2ccc(C)cc2)CCCN(Cc2ccccc2)CCCN(S(=O)(=O)c2ccc(C)cc2)C1.Cl` [CYCLOTRIAZADISULFONAMIDE HYDROCHLORIDE], for which the results for the IC50 in data set [1] and in data set [2] were 0.33 µM and 1.68 µM, respectively. Moreover, the CC50 in the data set on MT4 is more than 100 µM. Moreover, the solubility thermodynamic at 72 h in data set [4] came to 11 µM. For the same compound, the solubility kinetic at 1 h in data set [3] stood at 43 µM.
Regarding `C=C1CN(S(=O)(=O)c2ccc(C)cc2)CCc2cc(-c3ccccc3)cc(n2)CCN(S(=O)(=O)c2ccc(C)cc2)C1.Cl`, the figures for the IC50 in data set [1] and in data set [2] were 0.74 µM and 2.47 µM, respectively. Also, the CC50 in the data set with MT4 is more than 100 µM. Also, in data set [3], the solubility kinetic at 1 h was determined as 61 µM.
With `C=C1CN(S(=O)(=O)c2ccc(C)cc2)CCc2cc(C(C)(C)C)cc(n2)CCN(S(=O)(=O)c2ccc(C)cc2)C1.Cl`, the IC50 was 0.95 µM in data set [1] and 2.7 µM in data set [2]. In addition, the CC50 with MT4 was more than 100 µM. The solubility thermodynamic at 72 h in data set [4] came to 20 µM.
For the compound `C=C1CN(S(=O)(=O)c2ccc(C)cc2)CCc2cc(OCC3CCCCC3)cc(n2)CCN(S(=O)(=O)c2ccc(C)cc2)C1.Cl`, the figures for the IC50 in data set [1] and in data set [2] were 0.13 µM and 0.93 µM, respectively. Also, the CC50 in the data set on MT4 is more than 100 µM. Also, the solubility kinetic at 1 h in data set [3] worked out at 65 µM.
For `C=C1CN(S(=O)(=O)c2ccc(C)cc2)CCc2cc(OC)cc(n2)CCN(S(=O)(=O)c2ccc(C)cc2)C1.Cl`, the IC50 in data set [1] is 1.88 µM; in data set [2] it was 12.6 µM. The CC50 in the data set with MT4 is more than 100 µM. The solubility thermodynamic at 72 h in data set [4] was 28 µM. The solubility kinetic at 1 h in data set [3] came out at 64 µM.
Take `C=C1CN(S(=O)(=O)c2ccc(C)cc2)CCc2cc(CC(C)C)cc(n2)CCN(S(=O)(=O)c2ccc(C)cc2)C1.Cl`: the IC50 was 0.66 µM in data set [1] and 2.3 µM in data set [2]. Also, the half-maximal cytotoxic concentration (CC50) in the data set with MT4 was determined as 87.9 µM. The selectivity ratio at 24 h in data set [5] was more than 100. In data set [4], the solubility thermodynamic at 72 h was 29 µM.
Take `C=C1CN(S(=O)(=O)c2ccc(C)cc2)CCc2cc(CC)cc(n2)CCN(S(=O)(=O)c2ccc(C)cc2)C1`: the half-maximal inhibitory concentration (IC50) in data set [1] was 0.86 µM; in data set [2], 3.4 µM. In the data set with MT4, the CC50 is more than 100 µM.
As for `Br.C=C1CN(S(=O)(=O)c2ccc(C)cc2)CCc2cc(O)cc(n2)CCN(S(=O)(=O)c2ccc(C)cc2)C1`, the values for the half-maximal inhibitory concentration (IC50) in data set [1] and in data set [2] were 9.3 µM and more than 50 µM, respectively. Also, the CC50 with MT4 is more than 100 µM. In addition, the solubility thermodynamic at 72 h in data set [4] came to 27 µM.
Consider `C=C1CN(S(=O)(=O)c2ccc(C)cc2)CCc2cc(C)cc(n2)CCN(S(=O)(=O)c2ccc(C)cc2)C1`, for which the figures for the IC50 in data set [1] and in data set [2] were 1.67 µM and more than 50 µM, respectively. Also, the CC50 with MT4 is more than 100 µM.
The like results for `C=C1CN(S(=O)(=O)c2ccc(C)cc2)CCc2cccc(n2)CCN(S(=O)(=O)c2ccc(C)cc2)C1` were, in that order, 2.81 µM, more than 50 µM and more than 100 µM.

The values above are taken from ChEMBL document CHEMBL4673284, “Syntheses and anti-HIV and human cluster of differentiation 4 (CD4) down-modulating potencies of pyridine-fused cyclotriazadisulfonamide (CADA) compounds” (Bioorg Med Chem, 2020).
